Measured values reported in ChEMBL document CHEMBL2034907, “Indiosides G-K: steroidal glycosides with cytotoxic and anti-inflammatory activities from Solanum violaceum” (J Nat Prod, 2012).
In brackets after ≈: the same amount, converted by molar mass.

Assays:
[1] = Antiinflammatory activity in human neutrophils assessed as inhibition of FMLP/CB-induced superoxide anion generation at 10 ug/mL incubated for 5 mins prior to FMLP/CB-challenge measured after 10 mins by spectrophotometry; type: functional; conditions: Neutrophil
Outline: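 Human neutrophils isolated by dextran sedimentation and Ficoll centrifugation, supplemented with ferricytochrome c (0.5 mg/mL) and Ca2+ (1 mM). Equilibrated 2 min at 37 °C, compound added for 5 min, then cytochalasin B (1 μg/mL) for 3 min, then fMLP (100 nM) for 10 min. SOD-inhibitable ferricytochrome c reduction followed at 550 nm with stirring. Expressed as % of fMLP/CB-activated response. DPI positive control; mean ± SEM, n = 3.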

[2] = Cytotoxicity against human Hep3B cells by MTT assay; type: functional, cell-based, Hep 3B2
[3] = tested on: A549; assay: Cytotoxicity against human A549 cells by MTT assay; type: functional, cell-based
[4] = tested on: Ca9-22; assay: Cytotoxicity against human Ca9-22 cells by MTT assay; type: functional, cell-based
[5] = tested on: MCF7; assay: Cytotoxicity against human MCF7 cells by MTT assay; type: functional, cell-based
[6] = Antiinflammatory activity in human neutrophils assessed as inhibition of FMLP/CB-induced elastase release at 10 ug/mL incubated for 5 mins prior to FMLP/CB-challenge by spectrophotometry; type: functional; conditions: Neutrophil
Outline: (§1)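 Neutrophils isolated from human blood by dextran sedimentation and Ficoll centrifugation, used at 6 × 10^5/mL with MeO-Suc-Ala-Ala-Pro-Val-p-nitroanilide (100 μM). Equilibrated 2 min at 37 °C, compound added for 5 min, then activated with fMLP (100 nM)/CB (0.5 μg/mL). Absorbance at 405 nm monitored continuously. Initial elastase release rate expressed as % of the fMLP/CB-activated DMSO control. PMSF positive control; mean ± SEM, n = 3.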

[7] = tested on: MDA-MB-231; assay: Cytotoxicity against human MDA-MB-231 cells by MTT assay; type: functional, cell-based
[8] = tested on: HepG2; assay: Cytotoxicity against human HepG2 cells by MTT assay; type: functional, cell-based
[9] = Cytotoxicity against human neutrophils assessed as increase in LDH level relative to control; type: cell-based; conditions: neutrophil
Outline: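 Lysed-cell reference made with 0.1% Triton X-100, 30 min at 37 °C. LDH in the cell-free medium was measured with a commercial kit. Result given as a percentage of total LDH release.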

[10] = Antiinflammatory activity in human neutrophils assessed as inhibition of FMLP/CB-induced superoxide anion generation incubated for 5 mins prior to FMLP/CB-challenge measured after 10 mins by spectrophotometry; type: functional, cell-based; conditions: Neutrophil
Outline: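 Neutrophils isolated by dextran sedimentation and Ficoll centrifugation. Cells were given 0.5 mg/mL ferricytochrome c and 1 mM Ca2+ and equilibrated at 37 °C for 2 min. They were then exposed to drug for 5 min and to cytochalasin B (1 μg/mL) for 3 min, then activated with fMLP (100 nM) for 10 min. Read-out was SOD-inhibitable ferricytochrome c reduction at 550 nm, monitored continuously. Mean ± SEM, n = 3.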

[11] = Antiinflammatory activity in human neutrophils assessed as inhibition of FMLP/CB-induced elastase release incubated for 5 mins prior to FMLP/CB-challenge by spectrophotometry; type: functional, cell-based; conditions: Neutrophil; outline: as §1
[12] = tested on: Neutrophil; assay: Ratio of PMSF IC50 to compound IC50 for antiinflammatory activity assessed as inhibition of elastase release in human neutrophils; type: functional

Compound | inhibition at 10 µg/mL [1] [%] | IC50 [2] [µg/mL] | IC50 [3] [µg/mL] | IC50 [4] [µg/mL] | IC50 [5] [µg/mL] | inhibition at 10 µg/mL [6] [%] | IC50 [7] [µg/mL] | IC50 [8] [µg/mL] | Activity [9] | IC50 [10] [µg/mL] | IC50 [11] [µg/mL] | Ratio IC50 [12]
CC[C@H](CC[C@@H](C)[C@H]1CC[C@H]2[C@@H]3CC=C4C[C@@H](O[C@@H]5O[C@H](CO)[C@@H](O)[C@H](O)[C@H]5O)CC[C@]4(C)[C@H]3CC[C@]12C)C(C)C [SITOGLUSIDE] | 24.9 | > 20 | > 20 | > 20 | > 20 | 1.58 | > 20 | > 20 |  |  |  | 
O=C(/C=C/c1ccc(O)cc1)NCCc1ccc(O)cc1 [N-P-COUMAROYL TYRAMINE] | 23.2 | 11.2 (≈ 39.6 µM) | 15.2 (≈ 53.7 µM) | 12.3 (≈ 43.3 µM) | > 20 | -0.17 | > 20 | 9.57 (≈ 33.8 µM) | Non-toxic |  |  | 
c1ccc2c(c1)[I+]c1ccccc1-2 [DIPHENYLENEIODONIUM] |  |  |  |  |  |  |  |  |  | 0.22 |  | 
O=S(=O)(F)Cc1ccccc1 [PHENYLMETHYLSULFONYLFLUORIDE] |  |  |  |  |  |  |  |  |  |  | 22.8 (≈ 131 µM) | 
C[C@H]1CC[C@@]2(OC1)O[C@H]1C[C@H]3[C@@H]4CC[C@H]5C[C@@H](O[C@@H]6O[C@H](CO)[C@@H](O[C@@H]7O[C@@H](C)[C@H](O)[C@@H](O)[C@H]7O)[C@H](O)[C@H]6O[C@@H]6O[C@@H](C)[C@H](O)[C@@H](O)[C@H]6O)CC[C@]5(C)[C@H]4CC[C@]3(C)[C@H]1[C@@H]2C |  | 3.32 (≈ 3.81 µM) | 7.27 (≈ 8.35 µM) | 6.76 (≈ 7.76 µM) | 11.6 (≈ 13.3 µM) | 38.9 | 8.04 (≈ 9.23 µM) | 5.33 (≈ 6.12 µM) | Toxic | 2.84 (≈ 3.26 µM) |  | 
CC[C@H](CC[C@@H](C)[C@H]1CC[C@H]2[C@@H]3C(O)C=C4C[C@@H](O[C@@H]5O[C@H](CO)[C@@H](O)[C@H](O)[C@H]5O)CC[C@]4(C)[C@H]3CC[C@]12C)C(C)C (some centres not stated) |  | > 20 | > 20 | > 20 | > 20 |  | > 20 | > 20 |  |  |  | 
COc1cccc2c1C(=O)c1c(O)c3c(c(O)c1C2=O)C[C@@](O)(C(=O)CO)C[C@@H]3O[C@H]1C[C@H](N)[C@H](O)[C@H](C)O1 [DOXORUBICIN] |  | 1.31 (≈ 2.41 µM) | 1.4 (≈ 2.58 µM) | 0.31 (≈ 0.57 µM) | 0.8 (≈ 1.47 µM) |  | 1.39 (≈ 2.56 µM) |  |  |  |  | 
C/C(=C\CO)CC[C@@H]1[C@@]2(C)CC[C@H](O[C@@H]3O[C@H](CO)[C@@H](O)[C@H](O)[C@H]3O)C(C)(C)[C@@H]2CC[C@]1(C)O [TRICALYSIOSIDE U] |  | > 20 | > 20 | > 20 | > 20 |  | > 20 | > 20 |  |  |  | 
C[C@@H]1CC[C@]2(OC1)O[C@H]1C[C@H]3[C@@H]4CC=C5C[C@@H](O[C@@H]6O[C@H](CO)[C@@H](O[C@@H]7O[C@@H](C)[C@H](O)[C@@H](O)[C@H]7O)[C@H](O)[C@H]6O)CC[C@]5(C)[C@H]4CC[C@]3(C)[C@H]1[C@H]2C [BORASSOSIDE D] |  | > 20 | > 20 | > 20 | > 20 |  | > 20 | > 20 |  |  |  | 
C[C@H]1CC[C@@]2(OC1)O[C@H]1C[C@H]3[C@@H]4CC=C5C[C@@H](O[C@@H]6O[C@H](CO)[C@@H](O[C@@H]7O[C@@H](C)[C@H](O)[C@@H](O)[C@H]7O)[C@H](O)[C@H]6O[C@@H]6O[C@@H](C)[C@H](O)[C@@H](O)[C@H]6O)CC[C@]5(C)[C@H]4CC[C@]3(C)[C@H]1[C@@H]2C |  | 2.87 (≈ 3.3 µM) | 4.09 (≈ 4.71 µM) | 3.77 (≈ 4.34 µM) | 8.84 (≈ 10.2 µM) |  | 5.84 (≈ 6.72 µM) | 6.44 (≈ 7.41 µM) | Toxic | 1.62 (≈ 1.86 µM) | 4.04 (≈ 4.65 µM) | 5
C[C@H]1CC[C@]2(OC1)O[C@H]1C[C@H]3[C@@H]4CC=C5C[C@@H](O[C@@H]6O[C@H](CO)[C@@H](O[C@@H]7O[C@@H](C)[C@H](O)[C@@H](O)[C@H]7O)[C@H](O)[C@H]6O[C@@H]6O[C@@H](C)[C@H](O)[C@@H](O)[C@H]6O)CC[C@]5(C)[C@H]4CC[C@]3(C)[C@H]1[C@H]2C [BORASSOSIDE E] |  | 2.03 (≈ 2.34 µM) | 2.34 (≈ 2.69 µM) | 2.33 (≈ 2.68 µM) | 2.61 (≈ 3 µM) |  | 2.75 (≈ 3.16 µM) | 1.83 (≈ 2.11 µM) | Toxic | 0.62 (≈ 0.713 µM) | 111 (≈ 128 µM) | 
C[C@H]1CC[C@]2(OC1)O[C@H]1C[C@H]3[C@@H]4CC=C5C[C@@H](O[C@@H]6O[C@H](CO)[C@@H](O)[C@H](O)[C@H]6O[C@@H]6O[C@@H](C)[C@H](O)[C@@H](O)[C@H]6O)CC[C@]5(C)[C@H]4CC[C@]3(C)[C@H]1[C@H]2C |  | 2.95 (≈ 4.08 µM) | 3.09 (≈ 4.27 µM) | 2.95 (≈ 4.08 µM) | 4.78 (≈ 6.61 µM) |  | 6.12 (≈ 8.47 µM) | 2.22 (≈ 3.07 µM) |  |  |  | 
C[C@H]1CC[C@@]2(OC1)O[C@H]1C[C@H]3[C@@H]4CC=C5C[C@@H](O[C@@H]6O[C@H](CO)[C@@H](O)[C@H](O)[C@H]6O[C@@H]6O[C@@H](C)[C@H](O)[C@@H](O)[C@H]6O)CC[C@]5(C)[C@H]4CC[C@]3(C)[C@H]1[C@@H]2C |  | 6.98 (≈ 9.66 µM) | 4.26 (≈ 5.89 µM) | 4.51 (≈ 6.24 µM) | 5.84 (≈ 8.08 µM) |  | 7.25 (≈ 10 µM) | 6.48 (≈ 8.96 µM) |  |  |  | 
